ChEMBL document CHEMBL1687761

Assays:
[1] = tested on: CC(=O)OCC1=C(C(=O)O)N2C(=O)[C@@H](NC(=O)Cc3cccs3)[C@H]2SC1; assay: (§1) Ratio of Kcat to Km for Escherichia coli BL21(DE3) wild-type VIM-2 beta-lactamase by spectrophotometer
[2] = tested on: CO/N=C(\C(=O)N[C@@H]1C(=O)N2C(C(=O)O)=C(COC(C)=O)CS[C@H]12)c1csc(N)n1; assay: as §1
[3] = tested on: CO/N=C(\C(=O)N[C@@H]1C(=O)N2C(C(=O)[O-])=C(C[N+]3(C)CCCC3)CS[C@H]12)c1csc(N)n1; assay: as §1
[4] = tested on: C[C@@H](O)[C@H]1C(=O)N2C(C(=O)O)=C(SCCNC=N)C[C@H]12; assay: as §1
[5] = tested on: CC(C)(O/N=C(\C(=O)N[C@@H]1C(=O)N2C(C(=O)[O-])=C(C[n+]3ccccc3)CS[C@H]12)c1csc(N)n1)C(=O)O; assay: (§2) Activity of Escherichia coli BL21(DE3) wild-type VIM-2 beta-lactamase by spectrophotometer
[6] = tested on: CO/N=C(\C(=O)N[C@@H]1C(=O)N2C(C(=O)O)=C(COC(C)=O)CS[C@H]12)c1csc(N)n1; assay: as §2
[7] = tested on: CO/N=C(\C(=O)N[C@@H]1C(=O)N2C(C(=O)[O-])=C(C[N+]3(C)CCCC3)CS[C@H]12)c1csc(N)n1; assay: as §2
[8] = tested on: C[C@@H](O)[C@H]1C(=O)N2C(C(=O)O)=C(SCCNC=N)C[C@H]12; assay: as §2
[9] = tested on: C[C@@H](O)[C@H]1C(=O)N2C(C(=O)O)=C(S[C@@H]3CN[C@H](C(=O)N(C)C)C3)[C@H](C)[C@H]12; assay: as §2
[10] = tested on: CC(=O)OCC1=C(C(=O)O)N2C(=O)[C@@H](NC(=O)Cc3cccs3)[C@H]2SC1; assay: (§3) Ratio of Kcat to Km for Escherichia coli XL1-Blue wild-type VIM-2 beta-lactamase by spectrophotometer
[11] = tested on: CO/N=C(\C(=O)N[C@@H]1C(=O)N2C(C(=O)O)=C(COC(C)=O)CS[C@H]12)c1csc(N)n1; assay: as §3
[12] = tested on: CO/N=C(\C(=O)N[C@@H]1C(=O)N2C(C(=O)[O-])=C(C[N+]3(C)CCCC3)CS[C@H]12)c1csc(N)n1; assay: as §3
[13] = tested on: CO[C@@]1(NC(=O)Cc2cccs2)C(=O)N2C(C(=O)O)=C(COC(N)=O)CS[C@@H]21; assay: as §3
[14] = tested on: C[C@@H](O)[C@H]1C(=O)N2C(C(=O)O)=C(SCCNC=N)C[C@H]12; assay: as §3
[15] = tested on: O=C(Cc1cccs1)N[C@@H]1C(=O)N2C(C(=O)O)=C(/C=C/c3ccc([N+](=O)[O-])cc3[N+](=O)[O-])CS[C@H]12; assay: as §3
[16] = tested on: CC(C)(O/N=C(\C(=O)N[C@@H]1C(=O)N2C(C(=O)[O-])=C(C[n+]3ccccc3)CS[C@H]12)c1csc(N)n1)C(=O)O; assay: (§4) Activity of Escherichia coli XL1-Blue wild-type VIM-2 beta-lactamase by spectrophotometer
[17] = tested on: CO/N=C(\C(=O)N[C@@H]1C(=O)N2C(C(=O)O)=C(COC(C)=O)CS[C@H]12)c1csc(N)n1; assay: as §4
[18] = tested on: CO/N=C(\C(=O)N[C@@H]1C(=O)N2C(C(=O)[O-])=C(C[N+]3(C)CCCC3)CS[C@H]12)c1csc(N)n1; assay: as §4
[19] = tested on: C[C@@H](O)[C@H]1C(=O)N2C(C(=O)O)=C(SCCNC=N)C[C@H]12; assay: as §4
[20] = tested on: C[C@@H](O)[C@H]1C(=O)N2C(C(=O)O)=C(S[C@@H]3CN[C@H](C(=O)N(C)C)C3)[C@H](C)[C@H]12; assay: as §4
Escherichia coli [21] = assay: Ratio of Kcat to Km for Escherichia coli XL1-Blue IMP-1 W64A mutant beta-lactamase by spectrophotometer
Escherichia coli [22] = assay: Ratio of Kcat to Km for Escherichia coli XL1-Blue VIM-2 A64W mutant beta-lactamase by spectrophotometer
How it was run: (§5)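 Mutant enzyme expressed in E. coli BL21(DE3) in autoinducing ZYP-5052 medium. Purified by anion exchange at pH 7.2, then high-resolution anion exchange at pH 9.2, plus gel filtration in 50 mM HEPES-50 μM ZnSO4 pH 7.5 where needed. Identity confirmed by tryptic peptide mass fingerprint. Steady-state kinetics on β-lactam substrates were run under the conditions used for wild-type VIM-2.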

Escherichia coli [23] = assay: Ratio of Kcat to Km for Escherichia coli XL1-Blue wild-type IMP-1 beta-lactamase by spectrophotometer
Escherichia coli [24] = assay: Activity of Escherichia coli XL1-Blue IMP-1 W64A mutant beta-lactamase by spectrophotometer
Escherichia coli [25] = assay: Activity of Escherichia coli XL1-Blue wild-type IMP-1 beta-lactamase by spectrophotometer
Escherichia coli [26] = assay: Activity of Escherichia coli XL1-Blue VIM-2 A64W mutant beta-lactamase by spectrophotometer; how it was run: as §5
[27] = tested on: Metallo-beta-lactamase (Escherichia coli), Q5U7L7 [W87F]; assay: Activity of beta-lactamase VIM-2 W87F mutant expressed in Escherichia coli XL1-Blue isolated from 3.8 hrs grown culture
How it was run: (§6)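 E. coli XL-1 carrying pLBII-VIM-2 (wild-type or W87F) was grown and sampled at the stated times, with cell density read as A600. Imipenem hydrolysis in crude cell extracts was read spectrophotometrically in 10 mM HEPES pH 7.5 with 50 μM ZnSO4 and 150 μM imipenem. Activity was normalized to cell density. Values are means of three independent measurements.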

[28] = tested on: Metallo-beta-lactamase (Escherichia coli), Q5U7L7 [W87F]; assay: Activity of beta-lactamase VIM-2 W87F mutant expressed in Escherichia coli XL1-Blue isolated from 3.3 hrs grown culture; how it was run: as §6
[29] = tested on: Metallo-beta-lactamase (Escherichia coli), Q5U7L7 [W87F]; assay: (§7) Activity of beta-lactamase VIM-2 W87F mutant expressed in Escherichia coli XL1-Blue isolated from […] grown culture
[30] = tested on: Metallo-beta-lactamase (Escherichia coli), Q5U7L7 [W87F]; assay: as §7; remark: listed apart in the source
[31] = tested on: Metallo-beta-lactamase (Escherichia coli), Q5U7L7 [W87F]; assay: as §7; remark: listed apart in the source
[32] = tested on: Metallo-beta-lactamase (Escherichia coli), Q5U7L7 [W87F]; assay: Activity of beta-lactamase VIM-2 W87F mutant expressed in Escherichia coli XL1-Blue isolated from 1.2 hrs grown culture
How it was run: (§8)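 Imipenem-hydrolyzing activity in crude cell extracts of E. coli XL-1 carrying pLBII-VIM-2 or pLBII-VIM-2-W87F. Read spectrophotometrically with 150 μM imipenem in 10 mM HEPES (pH 7.5) plus 50 μM ZnSO4. Activity normalized to culture density (A600). Means of three independent measurements.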

[33] = tested on: Metallo-beta-lactamase (Escherichia coli), Q5U7L7 [W87F]; assay: Activity of beta-lactamase VIM-2 W87F mutant expressed in Escherichia coli XL1-Blue isolated from 0.5 hrs grown culture; how it was run: as §6
[34] = biological target: Metallo-beta-lactamase (Escherichia coli) (UniProt Q5U7L7); assay: Activity of beta-lactamase VIM-2 in Escherichia coli XL1-Blue isolated from 6 hrs grown culture; how it was run: as §6
[35] = biological target: Metallo-beta-lactamase (Escherichia coli) (UniProt Q5U7L7); assay: Activity of beta-lactamase VIM-2 in Escherichia coli XL1-Blue isolated from 5 hrs grown culture; how it was run: as §6
[36] = biological target: Metallo-beta-lactamase (Escherichia coli) (UniProt Q5U7L7); assay: Activity of beta-lactamase VIM-2 in Escherichia coli XL1-Blue isolated from 4.3 hrs grown culture; how it was run: as §8
[37] = biological target: Metallo-beta-lactamase (Escherichia coli) (UniProt Q5U7L7); assay: Activity of beta-lactamase VIM-2 in Escherichia coli XL1-Blue isolated from 3.8 hrs grown culture; how it was run: as §6
[38] = biological target: Metallo-beta-lactamase (Escherichia coli) (UniProt Q5U7L7); assay: Activity of beta-lactamase VIM-2 in Escherichia coli XL1-Blue isolated from 3.3 hrs grown culture; how it was run: as §6
[39] = biological target: Metallo-beta-lactamase (Escherichia coli) (UniProt Q5U7L7); assay: (§9) Activity of beta-lactamase VIM-2 in Escherichia coli XL1-Blue isolated from […] grown culture
[40] = biological target: Metallo-beta-lactamase (Escherichia coli) (UniProt Q5U7L7); assay: as §9; remark: listed apart in the source
[41] = biological target: Metallo-beta-lactamase (Escherichia coli) (UniProt Q5U7L7); assay: as §9; remark: listed apart in the source
[42] = biological target: Metallo-beta-lactamase (Escherichia coli) (UniProt Q5U7L7); assay: Activity of beta-lactamase VIM-2 in Escherichia coli XL1-Blue isolated from 1.2 hrs grown culture; how it was run: as §8
[43] = biological target: Metallo-beta-lactamase (Escherichia coli) (UniProt Q5U7L7); assay: Activity of beta-lactamase VIM-2 in Escherichia coli XL1-Blue isolated from 0.5 hrs grown culture; how it was run: as §6
[44] = tested on: Metallo-beta-lactamase (Escherichia coli), Q5U7L7 [W87F]; assay: Activity of beta-lactamase VIM-2 W87F mutant expressed in Escherichia coli XL1-Blue isolated from 4.3 hrs grown culture; how it was run: as §8
[45] = tested on: Metallo-beta-lactamase (Escherichia coli), Q5U7L7 [W87F]; assay: Activity of beta-lactamase VIM-2 W87F mutant expressed in Escherichia coli XL1-Blue isolated from 5.0 hrs grown culture; how it was run: as §6
[46] = tested on: Metallo-beta-lactamase (Escherichia coli), Q5U7L7 [W87F]; assay: Activity of beta-lactamase VIM-2 W87F mutant expressed in Escherichia coli XL1-Blue isolated from 6.0 hrs grown culture; how it was run: as §6

Compound: Metallo-beta-lactamase (Escherichia coli) (from UniProt Q5U7L7)
- kcat/Km [1]: 1.2e+07 M⁻¹ s⁻¹
- kcat/Km [2]: 5.8e+06 M⁻¹ s⁻¹
- kcat/Km [3]: 100000 M⁻¹ s⁻¹
- kcat/Km [4]: 3.8e+06 M⁻¹ s⁻¹
- Km [5]: 72 µM
- Km [6]: 12 µM
- kcat [6]: 70 s⁻¹
- Km [7]: > 400 µM
- kcat [7]: > 40 s⁻¹
- Km [8]: 9 µM
- kcat [8]: 34 s⁻¹
- Km [9]: 2 µM
- kcat [9]: 5 s⁻¹
- kcat/Km [10]: 1.2e+07 M⁻¹ s⁻¹
- kcat/Km [11]: 5.8e+06 M⁻¹ s⁻¹
- kcat/Km [12]: 100000 M⁻¹ s⁻¹
- kcat/Km [13]: 1.2e+06 M⁻¹ s⁻¹
- kcat/Km [14]: 3.8e+06 M⁻¹ s⁻¹
- kcat/Km [15]: 4.3e+07 M⁻¹ s⁻¹
- Km [16]: 72 µM
- Km [17]: 12 µM
- kcat [17]: 70 s⁻¹
- Km [18]: > 400 µM
- kcat [18]: > 40 s⁻¹
- Km [19]: 9 µM
- kcat [19]: 34 s⁻¹
- Km [20]: 2 µM
- kcat [20]: 5 s⁻¹

Compound: CC(=O)OCC1=C(C(=O)O)N2C(=O)[C@@H](NC(=O)Cc3cccs3)[C@H]2SC1
- kcat/Km (Escherichia coli [21]): 310000 M⁻¹ s⁻¹
- kcat/Km (Escherichia coli [22]): 2.2e+07 M⁻¹ s⁻¹
- kcat/Km (Escherichia coli [23]): 6.4e+06 M⁻¹ s⁻¹
- Km (Escherichia coli [24]): > 500 µM
- kcat (Escherichia coli [24]): > 250 s⁻¹
- Km (Escherichia coli [25]): 5 µM
- kcat (Escherichia coli [25]): 32 s⁻¹
- Km (Escherichia coli [26]): 6 µM
- kcat (Escherichia coli [26]): 135 s⁻¹

Compound: C[C@@H](O)[C@H]1C(=O)N2C(C(=O)O)=C(SCCNC=N)C[C@H]12
- Activity [27]: 4.7 nmol/mL/min
- Activity [28]: < 2.7 nmol/mL/min
- Activity [29]: < 2.7 nmol/mL/min
- Activity [30]: < 2.7 nmol/mL/min
- Activity [31]: < 2.7 nmol/mL/min
- Activity [32]: < 2.7 nmol/mL/min
- Activity [33]: < 2.7 nmol/mL/min
- Activity [34]: 380 nmol/mL/min
- Activity [35]: 330 nmol/mL/min
- Activity [36]: 270 nmol/mL/min
- Activity [37]: 240 nmol/mL/min
- Activity [38]: 170 nmol/mL/min
- Activity [39]: 110 nmol/mL/min
- Activity [40]: 39 nmol/mL/min
- Activity [41]: 30 nmol/mL/min
- Activity [42]: < 2.7 nmol/mL/min
- Activity [43]: < 2.7 nmol/mL/min
- kcat/Km (Escherichia coli [21]): 550000 M⁻¹ s⁻¹
- kcat/Km (Escherichia coli [22]): 2.9e+06 M⁻¹ s⁻¹
- kcat/Km (Escherichia coli [23]): 2.7e+06 M⁻¹ s⁻¹
- Km (Escherichia coli [24]): 120 µM
- kcat (Escherichia coli [24]): 67 s⁻¹
- Km (Escherichia coli [25]): 25 µM
- kcat (Escherichia coli [25]): 68 s⁻¹
- Km (Escherichia coli [26]): 21 µM
- kcat (Escherichia coli [26]): 60 s⁻¹
- Activity [44]: 4.7 nmol/mL/min
- Activity [45]: 7.9 nmol/mL/min
- Activity [46]: 9.5 nmol/mL/min

Compound: O=C(Cc1cccs1)N[C@@H]1C(=O)N2C(C(=O)O)=C(/C=C/c3ccc([N+](=O)[O-])cc3[N+](=O)[O-])CS[C@H]12
- kcat/Km (Escherichia coli [21]): 4.3e+06 M⁻¹ s⁻¹
- kcat/Km (Escherichia coli [22]): 2.7e+07 M⁻¹ s⁻¹
- kcat/Km (Escherichia coli [23]): 1.4e+07 M⁻¹ s⁻¹
- Km (Escherichia coli [24]): 160 µM
- kcat (Escherichia coli [24]): 700 s⁻¹
- Km (Escherichia coli [25]): 8.2 µM
- kcat (Escherichia coli [25]): 130 s⁻¹
- Km (Escherichia coli [26]): 10 µM
- kcat (Escherichia coli [26]): 270 s⁻¹

Compound: C[C@@H](O)[C@H]1C(=O)N2C(C(=O)O)=C(S[C@@H]3CN[C@H](C(=O)N(C)C)C3)[C@H](C)[C@H]12
- kcat/Km (Escherichia coli [22]): 3e+06 M⁻¹ s⁻¹
- kcat/Km (Escherichia coli [23]): 500000 M⁻¹ s⁻¹
- Km (Escherichia coli [25]): 10 µM
- kcat (Escherichia coli [25]): 5 s⁻¹
- Km (Escherichia coli [26]): 2 µM
- kcat (Escherichia coli [26]): 6 s⁻¹
